# ATG4B inhibitor = ATG4B protease inhibitors, primary screen, biochemical, fluorescence, uHTS | ATG4B cleavage of LC3-PLA2, NBD-HPC fluorescence, 1 h | inhibition, % at 8.33 µM | hit rate 0.51% among 340,000 | AID 504462, 2011; in the data active means inhibition above about 40%
# MPTP inh = mitochondrial permeability transition pore inhibitors, primary screen, biochemical, isolated mouse mitochondria, absorbance | Ca2+ swelling absorbance, 30 min | inhibition, % at 10 µM | hit rate 1.4% among 360,000 | AID 602449, 2012;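 active means inhibition of 50% or more, scaled per plate between neutral and stimulator controls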;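 further: 0% = DMSO wells given calcium and 100% = 1 mM EGTA wells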
# MC4R ag barr = MC4R agonists recruiting beta-arrestin, primary screen, cell-based, luminescence, agonist arm of biased-ligand search; U2OS MC4R beta-arrestin complementation; percent of melanotan II response, DMSO zero; Melanocortin receptor 4 (Homo sapiens), P32245; hit rate 0.98% among 360,000; activation, % at 8.9 µM;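 active means activation above a per-plate cutoff, the mean activation of sample wells on that plate plus 3 SD, cut at about 8% in these data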
# Target sequence (P32245 whole entry, looked up): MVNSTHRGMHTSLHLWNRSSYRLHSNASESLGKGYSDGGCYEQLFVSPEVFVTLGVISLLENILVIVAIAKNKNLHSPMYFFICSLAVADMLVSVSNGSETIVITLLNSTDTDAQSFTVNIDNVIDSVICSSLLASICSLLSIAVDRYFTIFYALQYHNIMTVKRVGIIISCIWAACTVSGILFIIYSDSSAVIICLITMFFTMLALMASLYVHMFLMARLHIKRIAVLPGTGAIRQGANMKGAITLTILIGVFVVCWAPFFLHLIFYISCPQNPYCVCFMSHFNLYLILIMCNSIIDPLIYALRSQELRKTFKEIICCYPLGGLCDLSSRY
# MC4R antag cAMP = MC4R antagonists of cAMP signaling, primary screen, cell-based, TR-FRET, antagonist arm of biased-ligand search | hit rate 0.48% among 360,000 | Melanocortin receptor 4 (Homo sapiens), P32245 | MC4R-expressing cells, MTII-stimulated cAMP, LANCE TR-FRET | inhibition, % at 6.5 µM;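 active means inhibition above its plate's cutoff, the mean of tested wells on that plate plus 3 SD, cut at about 29% in these data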;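 further: 0% = Melanotan II alone and 100% = Melanotan II plus saturating MCL0020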
#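 Material: U2OS-MC4R stable cell line | Reagent: Melanotan II challenge after compound preincubation | Doses: One concentration, 6.5 µM nominal | Incubation: 30-min compound preincubation, 1-h Melanotan II challenge, 1-h detection, room temperature | Signal: TR-FRET cAMP assay | Replicates: One well per compound, no replicates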
# SMARCA2 act = SMARCA2 (BRM) function activators, primary screen, cell-based, luminescence, high throughput | MG213 cells, MMTV-luciferase reporter, dexamethasone, overnight | activation, % at 9.1 µM | hit rate 1% among 370,000 | AID 652017, 2013; in the data active means activation above about 7.8%;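 further: 0% = vehicle wells and 100% = reference activator wells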
# MC4R barr ag = MC4R beta-arrestin agonists, retest, confirmation, cell-based, luminescence, U2OS. hit rate 31% among 2,400. shares compounds with MC4R ag barr. AID 602192, 2012. U2OS MC4R beta-arrestin recruitment; scaled DMSO 0%, Melanotan II 100%. activation, % at 8.9 µM;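 active means mean activation across replicates above the hit cutoff set in the earlier primary screen, cut at about 8% in these data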
# MOR DOR agonist = agonists of MOR-DOR heterodimerization, counter-screen for MC4R biased agonist project, cell-based, luminescence. shares compounds with MC4R ag barr. U2OS PathHunter beta-arrestin, beta-gal luminescence; percent of deltorphin B response, DMSO zero. activation, % at 9.2 µM. hit rate 5.8% among 2,400;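 active means mean activation across replicates exceeds the hit threshold derived in the earlier primary screen, cut at about 18% in these data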;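 further: 100% = deltorphin B at 0.9 µM final and 0% = DMSO alone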
# * = called active by the depositor; . = not tested or not shown. Compounds with a hit are over-represented: about 4.1% of the library has one in this group of screens.
SMILES,ATG4B inhibitor,MPTP inh,MC4R ag barr,MC4R antag cAMP,SMARCA2 act,MC4R barr ag,MOR DOR agonist
CCCN(CCC)CC(O)Cn1cc(/C=C/C(=O)c2ccccc2)c2ccccc21 (centres undefined),-2,3,1,-5,-1,.,.
Cc1ccc(NC(=O)c2ccc(NCc3ccco3)c([N+](=O)[O-])c2)cc1Cl,-9,29,11*,3,-1,25*,26*
CC(=O)c1cccc(NC(=O)c2ccccc2OCc2ccc(F)cc2)c1,-5,2,14*,-10,2,-1,4
CC(=O)c1cc(-c2ccccc2)n(CC(=O)NCc2ccccc2Cl)c1C,.,.,.,.,-4,.,.
O=C(Nc1nccs1)c1sc2ccccc2c1Cl,-8,6,1,-4,6,.,.
CCOC(=O)c1ccc(NC(=O)Nc2cc(C)on2)cc1,-1,8,11*,1,0,4,7
COc1cc(CNC(=O)Nc2nc(C(N)Cc3ccc(C(F)(F)F)cc3)cs2)cc(OC)c1OC (centres undefined),.,4,10*,-1,-2,1,4
CC1CCC(C(C)C)C(OCC(O)CNC(C)(C)C)C1 (centres undefined),-8,1,-2,-2,3,.,.
CCc1ccc(NC(=O)c2cc(-c3ccc(OC)cc3)on2)cc1,-1,0,-1,14,-2,.,.
N#C/C(=C\c1ccc([N+](=O)[O-])o1)C(=O)Nc1ccc(F)cc1,-3,4,12*,13,-2,14*,14
Cc1cc(NC(=O)CSc2nc3ccccc3c(=O)n2CCCC(=O)NCc2ccccc2)n[nH]1,22,-1,2,-10,-2,.,.
c1ccc(-c2nnc(-c3c[nH]c4ccccc34)nc2-c2ccccc2)cc1,1,3,15*,8,0,-4,1
COc1ccc(-c2nc(=S)c3ccc4ccccc4c3[nH]2)cc1,-8,2,12*,-2,-6,-1,1
CCOc1ccc(/C=N/NC(=O)C2CC2)cc1OC,13,-1,-3,2,2,.,.
Cc1nc(NC(=O)/C=C/c2ccccc2)sc1C(=O)Nc1cccc(Cl)c1,-4,4,12*,0,2,7,3
Cc1nn(-c2ccccc2)c(C)c1/C=N/NC(=O)CSc1nc2ccccc2c(=O)n1-c1ccc(Br)cc1,22,1,1,3,-4,.,.
COc1ccc(OCC(O)Cn2c(=N)n(Cc3ccccc3)c3ccccc32)cc1 (centres undefined),-6,6,0,-2,-5,.,.
COc1ccc(CNC2CCCc3ccccc32)c(OC)c1 (centres undefined),4,0,2,3,-4,.,.
COC(=O)c1sccc1N/N=C/c1cccc(OC)c1O,-12,1,14*,2,3,0,6
Cc1ccc(N(CC(=O)NC(C)c2ccccc2)S(=O)(=O)c2cccs2)cc1 (centres undefined),-17,1,17*,5,-2,-5,2
COc1ccc(CNC(=O)CN(C(=O)c2snc(C(N)=O)c2N)c2ccc(F)cc2)cc1,1,-1,-3,0,1,.,.
Cc1ccc(NC(=O)c2ccc(NCC3CCCO3)c([N+](=O)[O-])c2)cc1Cl (centres undefined),-8,2,34*,-2,0,13*,21*
O=c1c2ccccc2cnn1Cc1ccc(Cl)c(Cl)c1,11,0,2,14,-2,.,.
Cc1cccc(OCc2nnc(SCC(=O)Nc3sc(C)c(C)c3C#N)n2C)c1,-26,4,17*,-2,-2,2,6
Cc1cc2c(n1-c1ccc(Cl)cc1)CC(C)(C)CC2=O,-17,0,1,-3,0,.,.
SMILES,ATG4B inhibitor,MPTP inh,MC4R ag barr,MC4R antag cAMP,SMARCA2 act,MC4R barr ag,MOR DOR agonist
COc1ccc(C[C@H]2CN3C(=NC[C@H]3Cc3ccccc3)N2CCNC(=O)c2ccc(C)c(Br)c2)cc1,4,1,16*,9,.,22*,27*
COc1ccc(CN2C(=O)c3ccnn3CC2(C)c2nnnn2-c2c(C)cccc2C)cc1 (centres undefined),.,.,.,.,-1,.,.
O=C(CSc1n[nH]c(-c2cccs2)n1)NC1CCS(=O)(=O)C1 (centres undefined),3,-1,-1,0,-3,.,.
CCOc1ccc2nc(NC(=S)NCc3ccccc3)sc2c1,-6,10,18*,-12,-1,4,2
COc1ccc(-c2nc3ccccc3[nH]2)cc1,-12,-1,2,-2,5,.,.
CC(C)CC(N)c1csc(NC(=O)C(c2ccccc2)c2ccccc2)n1 (centres undefined),.,5,13*,-1,-3,16*,24*
COc1ccccc1NC(=O)Nc1nc(C(N)Cc2ccc(Cl)cc2)cs1 (centres undefined),.,3,13*,7,-3,22*,10
O=C(Nc1ccc(F)cc1)OCc1cn(Cc2ccccc2)nn1,.,.,.,.,-1,.,.
CCn1c(CC(=O)Nc2ccc(C)c(Cl)c2)nnc1SCCOc1ccc(OC)cc1,-3,0,11*,-5,-1,0,7
COc1ccccc1-c1cc(NC=O)c2ncc(-c3cccc(C(C)=O)c3)n2c1,.,2,9.9*,-43,0,14*,4
OC(CNCc1ccccc1)COc1ccccc1 (centres undefined),3,-1,2,16,0,.,.
